For data set [1], the target named is Coagulation factor X (Homo sapiens, UniProt P00742). Put plainly: Inhibitory activity against Coagulation factor X (fXa). In a few lines: (§1)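 Chromogenic assay at room temperature in pH 8.4 buffer (0.1 M Tris, 0.2 M NaCl, 0.1% PEG-6000, 0.02% Tween20). For fXa, 4.5 nM enzyme with 200 μM S-2222; for thrombin, 1.1 nM enzyme with 100 μM S-2238 (final). Inhibitor and enzyme preincubated 10 min, then substrate added. p-Nitroaniline release read at 405 nm for 16 min. IC50 taken from initial velocities; apparent Ki scaled from IC50 ratios against a standard inhibitor's Ki from a double reciprocal plot.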

The target of data set [2] is Prothrombin (Homo sapiens, UniProt P00734). Put plainly: Inhibitory activity against thrombin. In a few lines: as §1
The target in data set [3] is Thrombin and coagulation factor X (Homo sapiens) (UniProt P00734+P00742). Put plainly: Selectivity for factor Xa (fXa) versus thrombin. The class given is protein assay.
A short description of data set [4]: Oral bioavailability. The settings on record: eutheria, in vivo. The class given is ADME, organism-based. In a few lines: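 Overnight-fasted male cynomolgus monkeys received 10 mg/kg orally by gastric tube, or 0.3 or 1.0 mg/kg intravenously. Saphenous vein blood was drawn into trisodium citrate before dosing and at several times up to 24 h. Plasma drug levels were measured by HPLC.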

Data set [5] is filed under the species Homo sapiens. In words: Concentration required to double the prothrombin time(PT) in human plasma was determined. The class given is functional.
Data set [6] has as its system Monkey. Put plainly: Concentration required to double the prothrombin time (PT) in plasma of cynomolgus monkey.

Coagulation factor X, sequence (P00742 41-179 limits assumed): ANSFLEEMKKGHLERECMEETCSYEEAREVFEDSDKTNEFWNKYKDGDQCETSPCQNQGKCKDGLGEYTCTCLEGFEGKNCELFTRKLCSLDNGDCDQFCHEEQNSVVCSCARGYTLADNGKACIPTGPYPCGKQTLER
Coagulation factor X, sequence (P00742 235-488 limits assumed): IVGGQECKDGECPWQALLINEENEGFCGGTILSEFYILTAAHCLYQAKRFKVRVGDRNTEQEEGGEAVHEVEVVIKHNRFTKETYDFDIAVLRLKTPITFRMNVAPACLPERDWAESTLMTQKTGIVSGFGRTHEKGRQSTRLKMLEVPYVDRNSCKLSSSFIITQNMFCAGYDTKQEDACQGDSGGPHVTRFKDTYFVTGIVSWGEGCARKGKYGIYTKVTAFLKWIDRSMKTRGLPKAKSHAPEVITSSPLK
Thrombin and coagulation factor X (Homo sapiens), sequence (P00742 whole entry, looked up, other chains not shown): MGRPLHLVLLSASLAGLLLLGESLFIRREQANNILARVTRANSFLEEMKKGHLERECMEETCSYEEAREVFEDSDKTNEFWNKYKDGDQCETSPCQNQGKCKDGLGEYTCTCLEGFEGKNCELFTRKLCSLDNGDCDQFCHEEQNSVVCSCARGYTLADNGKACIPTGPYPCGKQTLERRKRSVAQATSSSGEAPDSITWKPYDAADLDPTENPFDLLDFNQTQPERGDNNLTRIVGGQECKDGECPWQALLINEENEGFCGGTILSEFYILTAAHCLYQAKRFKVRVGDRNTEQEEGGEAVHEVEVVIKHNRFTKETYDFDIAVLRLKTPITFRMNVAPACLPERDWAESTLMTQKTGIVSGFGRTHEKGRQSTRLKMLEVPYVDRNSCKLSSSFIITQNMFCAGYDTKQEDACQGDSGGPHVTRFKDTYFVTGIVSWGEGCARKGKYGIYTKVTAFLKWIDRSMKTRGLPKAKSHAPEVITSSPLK

A word on the Ki: it is the equilibrium dissociation constant of an inhibitor or competing ligand from its target. With `N=C(N)c1ccc(C(=O)N[C@H](COc2cccc(C(=N)N)c2)CC(=O)O)cc1`, the Ki is 0.17 µM in data set [1] and above 1500 µM in data set [2]. Also, the Ratio in data set [3] was above 8800.

By bioavailability is commonly meant the share of a dose that reaches the circulation, judged against a reference dose that is usually intravenous. Turning to `N=C(N)c1ccc(CCC(=O)O)c(OCCNC(=O)C2CCN(c3ccncc3)CC2)c1`, the bioavailability in data set [4] was determined as 6%. The Ki was 0.043 µM in data set [1] and above 1500 µM in data set [2]. Besides, the PT stood at 0.42 µM in data set [5] and 0.7 µM in data set [6]. In addition, in data set [3], the Ratio is above 35000.

Regarding `N=C(N)c1ccc(C(=O)N[C@@H](COc2cccc(C(=N)N)c2)CC(=O)O)cc1`, the results for the Ki in data set [1] and in data set [2] were 0.028 µM and above 1500 µM, respectively. Besides, the Ratio in data set [3] was above 54000.

`CC(=N)N1CCC(Oc2ccc(C(=O)NCCOc3cc(C(=N)N)ccc3CC(=O)C(=O)O)cc2)CC1`: the Ki in data set [1] was 0.02 µM; in data set [2], 53 µM. Also, the PT in data set [5] came out at 0.2 µM; in data set [6] it was 0.12 µM. In addition, the Ratio in data set [3] came out at 2700.

For `N=C(N)c1ccc(CC(=O)C(=O)O)c(OCCNC(=O)c2ccc(C(=O)N3CCCC3)cc2)c1`, the inhibition constant Ki in data set [1] stood at 0.003 µM; in data set [2] it was 24 µM. Also, in data set [3], the Ratio was 8000.

For `N=C(N)c1ccc(CC(=O)C(=O)O)c(OC[C@@H](CC(=O)O)NC(=O)C2CCN(c3ccncc3)CC2)c1`, the Ki turned out to be 0.018 µM in data set [1] and 680 µM in data set [2]. For the same compound, in data set [3], the Ratio stood at 38000.

On to `N=C(N)c1ccc(C(=O)NCCOc2cc(C(=N)N)ccc2CC(=O)C(=O)O)cc1`, for which the Ki in data set [1] came to 0.026 µM; in data set [2] it was 38 µM. For the same compound, the Ratio in data set [3] came out at 1500.

Consider `CC(=N)N1CCC(Oc2ccc(C(=O)NCCOc3cccc(C(=N)N)c3)cc2)CC1`, for which the Ki in data set [1] came to 0.17 µM; in data set [2], 440 µM. For the same compound, in data set [3], the Ratio was 2600.

Regarding `CC(=N)N1CCC(Oc2ccc(C(=O)NCCOc3cc(C(=N)N)ccc3CCC(=O)O)cc2)CC1`, the Ki in data set [1] is 0.033 µM; in data set [2], above 1500 µM. In data set [3], the Ratio is above 45000.

Consider `N=C(N)c1ccc(C(=O)NCCOc2cccc(C(=N)N)c2)cc1`, for which the Ki amounted to 0.22 µM in data set [1] and 710 µM in data set [2]. For the same compound, the Ratio in data set [3] is 3200.

Regarding `N=C(N)c1cccc(OCCNC(=O)C2CCN(c3ccncc3)CC2)c1`, the values for the Ki in data set [1] and in data set [2] were 0.29 µM and 1000 µM, respectively. Further, in data set [3], the Ratio was 3500.

The compound `N=C(N)c1ccc(CC(=O)C(=O)O)c(OCCNC(=O)C2CCN(c3ccncc3)CC2)c1` had a bioavailability in data set [4] of 12%. The inhibition constant (Ki) in data set [1] is 0.021 µM; in data set [2] it was 140 µM. In addition, the PT in data set [5] and in data set [6] was 0.22 µM in each case. Also, the Ratio in data set [3] is 6700.

Regarding `N=C(N)c1cccc(OCCNC(=O)c2ccccc2)c1`, the Ki in data set [1] stood at 2.8 µM; in data set [2], 800 µM. Besides, in data set [3], the Ratio came to 290.

Regarding `CC(=N)N1CCC(Oc2ccc(C(=O)N[C@@H](COc3cc(C(=N)N)ccc3CC(=O)C(=O)O)CC(=O)O)cc2)CC1`, the bioavailability in data set [4] came out at 12%. Further, the Ki was determined as 0.011 µM in data set [1] and 540 µM in data set [2]. Moreover, the PT in data set [5] and in data set [6] was 0.38 µM each time. Further, in data set [3], the Ratio turned out to be 49000.

Turning to `N=C(N)c1cccc(OCCNC(=O)c2ccc(C(=O)N3CCCC3)cc2)c1`, the inhibitory constant (Ki) in data set [1] came to 0.02 µM; in data set [2], 110 µM. The Ratio in data set [3] came to 5500.

The record behind these values is ChEMBL document CHEMBL1145031, “Rational design, synthesis, and structure-activity relationships of novel factor Xa inhibitors: (2-substituted-4-amidinophenyl)pyruvic and -propionic acids” (J Med Chem, 2003).
